Laboratory results: paper PMC11187553 (RSC Medicinal Chemistry, 2024)
Entries after “also recorded” stand apart in the source; their conditions may differ.

Columns and labels:
SH-SY5Y cells [1] = test: Cytotoxic effects in SH-SY5Y cells; type: cell-based, human; details: for cytotoxicity (in words): 0.1-100 μM, 24, 48 or 72 h
SH-SY5Y cells [2] = test: Analysis of cell cycle in SH-SY5Y cells; type: cell-based, human; details: 72 h
How it was run: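 SH-SY5Y cells were grown in DMEM with 10% FBS and antibiotics at 37 °C in 5% CO2. After 72 h with test compound, cells were collected, fixed in 70% ice-cold ethanol and stained with a propidium iodide cell-cycle reagent for 30 min in the dark at room temperature. Cell-cycle distribution was read by flow cytometry.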

[3] = system: histones H2/H3 lysine acetylation; test: Western blot of lysine acetylation of histones H2/H3 in SH-SY5Y cells; type: cell-based, human; details: 5 μM, 6 h
How it was run: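 SH-SY5Y cells were seeded at 20 × 10^4 cells/cm2 and grown 48 h, then given 5 μM test compound or vehicle for 6 h. Cells were washed in 10 mM sodium butyrate/PBS, nuclei isolated, and histones acid-extracted (0.4 N H2SO4, 4 °C, 1 h) and precipitated in acetone. Samples ran on 15% gels and were blotted to nitrocellulose with anti-acetyl-lysine antibody. Densitometry was normalised to H1.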

SH-SY5Y cells [4] = test: SH-SY5Y viability after sulforaphane; type: cell-based, human; details: data not shown
[5] = system: reactive oxygen species (ROS) in SH-SY5Y cells; test: ROS determination with DCFDA probe in SH-SY5Y cells; type: cell-based, human; details: for protective effect against TBH-induced oxidative stress: 2 μM 24 h pre-treatment, 100 μM tert-butyl hydroperoxide 30 min; for effect on endogenous ROS (oxidative stress) vs control: 2 μM, 24 h, DCFDA
How it was run: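 SH-SY5Y cells (1 × 10^4/well) were left 24 h to adhere, then given vehicle or 2 μM test compound for 24 h. After washing, cells were loaded with 10 μM DCFDA in DMEM for 30 min. Oxidative stress was then induced with 100 μM tert-butyl hydroperoxide in PBS for 30 min. Fluorescence (485/535 nm) was normalised to Lowry protein; experiments were done in triplicate.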

SH-SY5Y cells [6] = test: SH-SY5Y viability after NAC pre-treatment and compound 6; type: cell-based, human; details: NAC 2 mM 1 h, then compound 10 μM 24 h
[7] = system: neural progenitor cells (neurospheres); test: Neurospheres proliferation; type: cell-based, Mus musculus; details: 7 DIV
How it was run: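 NPCs from the subventricular zone of 8-month-old male C57BL/6N mice were Accutase-dissociated and plated as single cells (5 × 10^3/well) in suspension. Medium was DMEM-F12 with glutamine, insulin, 20 ng ml−1 EGF, 20 ng ml−1 FGF2, N2 and B27. Test compound (2.5–50 μM) or DMSO was present for 7 DIV. Brightfield live-cell images were taken daily; only aggregates over 400 μm2 were analysed.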

[8] = system: neural progenitor cells (neurospheres); test: Neurospheres differentiation analysis; type: cell-based, Mus musculus; details: 2.5 and 5 μM, 7 DIV
How it was run: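 Neurospheres came from subventricular-zone NPCs of 8-month-old male C57BL/6N mice. Thirty spheres were plated on Matrigel-coated coverslips in complete DMEM F-12 with test compound or DMSO for 7 DIV. Cells were fixed in 4% PFA, permeabilised with Triton, blocked in goat serum, and stained overnight at 4 °C for DCX, GFAP, Olig2 and Nestin. Confocal z-stacks gave marker intensity/DAPI intensity; mean ± SD of 3 fields per condition.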

HDAC6 = target: T1, HDAC6 (Homo sapiens, UniProt Q9UBN7); test: HDAC inhibition in vitro assay; type: biochemical; details: from IC50 values of Table 2
T1 sequence (Q9UBN7 1-1215): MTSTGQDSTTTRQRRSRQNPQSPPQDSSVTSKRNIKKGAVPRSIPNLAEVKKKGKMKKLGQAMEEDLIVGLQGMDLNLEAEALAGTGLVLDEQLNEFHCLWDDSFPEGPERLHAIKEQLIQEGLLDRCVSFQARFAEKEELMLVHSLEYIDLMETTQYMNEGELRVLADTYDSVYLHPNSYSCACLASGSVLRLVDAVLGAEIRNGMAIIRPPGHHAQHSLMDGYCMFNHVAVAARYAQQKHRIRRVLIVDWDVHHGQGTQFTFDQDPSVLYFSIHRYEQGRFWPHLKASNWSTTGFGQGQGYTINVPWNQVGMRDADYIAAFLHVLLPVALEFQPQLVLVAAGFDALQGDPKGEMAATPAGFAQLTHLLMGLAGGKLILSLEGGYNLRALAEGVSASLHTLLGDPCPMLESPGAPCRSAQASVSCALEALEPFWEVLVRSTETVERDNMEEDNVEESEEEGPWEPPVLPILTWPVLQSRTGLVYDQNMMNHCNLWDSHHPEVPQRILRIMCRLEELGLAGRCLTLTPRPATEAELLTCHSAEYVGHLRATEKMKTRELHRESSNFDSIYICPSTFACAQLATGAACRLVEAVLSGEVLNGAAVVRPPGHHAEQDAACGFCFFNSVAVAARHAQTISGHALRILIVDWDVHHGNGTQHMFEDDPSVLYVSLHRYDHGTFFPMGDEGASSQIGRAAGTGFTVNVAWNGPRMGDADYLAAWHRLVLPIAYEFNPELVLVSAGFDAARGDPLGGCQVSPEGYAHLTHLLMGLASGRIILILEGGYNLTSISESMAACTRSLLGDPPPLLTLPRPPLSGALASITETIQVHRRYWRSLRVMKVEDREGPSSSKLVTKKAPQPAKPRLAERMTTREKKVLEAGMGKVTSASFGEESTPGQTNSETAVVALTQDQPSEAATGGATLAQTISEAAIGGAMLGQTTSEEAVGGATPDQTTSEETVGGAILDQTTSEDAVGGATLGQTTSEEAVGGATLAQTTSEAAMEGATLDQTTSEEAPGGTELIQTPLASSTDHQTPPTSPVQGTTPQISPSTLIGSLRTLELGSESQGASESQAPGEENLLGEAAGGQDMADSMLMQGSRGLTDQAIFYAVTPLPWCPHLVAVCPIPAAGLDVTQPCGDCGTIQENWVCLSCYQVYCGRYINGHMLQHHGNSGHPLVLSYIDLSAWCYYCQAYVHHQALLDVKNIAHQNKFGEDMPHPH

HepG2 cells = test: Cytotoxicity in human hepatoma cell line HepG2; type: cell-based; details: 24 h incubation at 1-100 μM, MTT
How it was run: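 HepG2 cells were grown in MEM with 10% FBS, penicillin and streptomycin, then seeded at 1.5 × 10^4 cells/well. After 24 h they received test compound ([…]) in complete medium or vehicle for 24 h. MTT (0.2 mg mL−1 in PBS) was added for 2 h at 37 °C, formazan was dissolved in DMSO, and A570 was read. Results are % live cells versus vehicle, mean ± SD, n = 4.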

SH-SY5Y cells [9] = test: Protection of SH-SY5Y cells from H2O2 cytotoxicity; type: cell-based, human; details: pre-treatment at all concentrations (1-50 μM), 24 h

## CC1=C(NCCCCCC(=O)NO)C(=O)c2ccccc2C1=O [Compound 2, N-Hydroxy-6-((3-methyl-1,4-dioxo-1,4-dihydronaphthalen-2-yl)amino)hexanamide]
SH-SY5Y cells [1]; Homo sapiens, 24 h, read-out: IC50 (μM) ± SEM 24 h
  IC50: > 100 µM

## Nc1ccccc1NC(=O)c1ccc(CNC2=CC(=O)c3ccccc3C2=O)cc1 [Compound 5, N-(2-Aminophenyl)-4-(((1,4-dioxo-1,4-dihydronaphthalen-2-yl)amino)methyl)benzamide]
SH-SY5Y cells [1]
  cytotoxicity (in words): comparable to that of vorinostat

## CC1=C(NCc2ccc(C(=O)Nc3ccccc3N)cc2)C(=O)c2ccccc2C1=O [Compound 6, N-(2-Aminophenyl)-4-(((3-methyl-1,4-dioxo-1,4-dihydronaphthalen-2-yl)amino)methyl)benzamide]
SH-SY5Y cells [2]
  cell-cycle block in G0/G1, S or G2/M (cytostatic effect): no cell-cycle block
[3]
  acetylation of histone H2/H3 lysines: massive hyperacetylation
SH-SY5Y cells [4]; SFN pre-treatment
  change of toxic activity in cells pretreated with sulforaphane: did not observe any change in the toxic activity
[5]
  protective effect against TBH-induced oxidative stress: did not show any protective effect
  effect on endogenous ROS (oxidative stress) vs control: significant induction of oxidative stress
SH-SY5Y cells [6]
  mitigation of cytotoxic effect by NAC pre-treatment: not mitigated

## O=C(CS)NCCCCNC1=CC(=O)c2ccccc2C1=O [Compound 7, N-(4-((1,4-Dioxo-1,4-dihydronaphthalen-2-yl)amino)butyl)-2-mercaptoacetamide]
SH-SY5Y cells [1]
  cytotoxicity (in words): lowest cytotoxicity

## CC1=C(NCCCCNC(=O)CS)C(=O)c2ccccc2C1=O [Compound 8, 2-Mercapto-N-(4-((3-methyl-1,4-dioxo-1,4-dihydronaphthalen-2-yl)amino)butyl)acetamide]
[7]; 2.5 and 5 μM
  neurospheres number per well vs DMSO control: significantly increased
  neurospheres size vs DMSO control: without affecting
[7]; higher concentrations 25, 50 μM
  toxicity to neurospheres: toxic
[8]
  DCX+ cells (immature neurons marker) vs DMSO control: significantly increased
  GFAP expression (astrocytes marker) vs DMSO control: without affecting
  Nestin+ cells (NPCs marker) vs DMSO control: decreased
  Olig2 expression (OPCs marker) vs DMSO control: without affecting
SH-SY5Y cells [4]; SFN (NQO1 inducer)
  protective activity in H2O2-stressed cells after sulforaphane treatment: no increase in the protective activity
HDAC6
  selectivity between HDAC2 and HDAC6 isoforms: no selectivity
SH-SY5Y cells [1]
  cytotoxicity (in words): nontoxic up to the concentration of 100 μM; also recorded: lowest cytotoxicity
HepG2 cells
  toxicity in HepG2 cells (in words): no significant toxicity up to 10 μM
[5]
  protective effect against TBH-induced oxidative stress: did not show any protective effect
  effect on endogenous ROS (oxidative stress) vs control: only a tendency to increase ROS production
SH-SY5Y cells [9]
  rescue of SH-SY5Y cell viability from H2O2: did not rescue
